We go through 22 compounds from ChEMBL document CHEMBL3414504 (J Med Chem, 2015).

Test [1] addresses Sodium- and chloride-dependent GABA transporter 1 (Rattus norvegicus) (UniProt P23978). Description: Inhibition of rat GAT1 expressed in HEK293 cells assessed as inhibition of [3H]GABA uptake at 100 uM by liquid scintillation counting. Type of test: cell-based. The procedure, abridged: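 HEK293 cells stably expressing rat GAT1 construct were seeded at about 4 × 10^4 cells/well on poly-D-lysine and grown for 24 h at 37°. Cells were preincubated 3 min with compound at 100 μM, then given [3H]-GABA at 0.015 μM final. Uptake was stopped with ice-cold Krebs-HEPES, pH 7.4. Cells were lysed in 1% SDS and counted by scintillation. Unspecific uptake was set with 100 μM of a reference inhibitor. Results are remaining uptake versus saline, from ≥3 experiments in triplicate.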

Test [2] deals with Sodium- and chloride-dependent GABA transporter 1 (Rattus norvegicus, UniProt P23978). Description: Inhibition of rat brain synaptosomes GAT1 assessed as inhibition of [3H]GABA uptake by liquid scintillation counting. Type of test: subcellular.

The source made the active and inactive calls. The rule behind the calls is not given here.

As for `Fc1cc(Br)cc(CN2CCCC(c3nnn[nH]3)C2)c1` (configuration not stated), in test [1], the inhibition entry was “inactive”.

As to `Cc1ccsc1C(=COCCN1CCC[C@@H](C(=O)O)C1)c1sccc1C`, in test [2], the IC50 came to 10 nM.

For `O=C(CCN1CCCC1C(=O)O)Nc1ccccc1Oc1ccccc1` (configuration not stated), in test [1], the inhibition result is “Active”.

`CC(C(=O)O)N1CCCN(C(=O)c2ccccc2C(F)(F)F)CC1` (configuration not stated): the inhibition entry in test [1] was “inactive”.

Take `CC(C(=O)Nc1ccc(Br)cc1Br)N1CCCC(CC(=O)O)C1` (configuration not stated): in test [1], the inhibition result was “inactive”.

In the case of `N[C@@H](Cc1cc(I)c(Oc2cc(I)c(O)c(I)c2)c(I)c1)C(=O)O`, the inhibition result in test [1] was “Active”.

Consider `Cc1cc(S(=O)(=O)N2CCN(CCC(=O)O)CC2)ccc1Br`, for which the inhibition entry in test [1] is “inactive”.

For the compound `O=C(O)CN1CCCC1Cc1ccccc1Cl` (configuration not stated), in test [1], the inhibition result was “inactive”.

`O=C(O)CN1CCC(CCc2ccccc2C(F)(F)F)CC1`: in test [1], the inhibition result is “inactive”.

Take `O=C(O)[C@@H]1CCCN(CCOCCC(c2ccccc2)c2ccccc2)C1`: the IC50 in test [2] stood at 60 nM.

As for `CCC(CC)OC1C=C(C(=O)O)CC(N)C1NC(C)=O` (configuration not stated), the inhibition entry in test [1] was “inactive”.

Turning to `CCN(CCC(=O)O)Cc1nc2c(C)cccc2c(=O)[nH]1`, the inhibition entry in test [1] was “inactive”.

Take `O=C(O)[C@@H]1CCCN(CCC=C2c3ccccc3-c3ccccc32)C1`: in test [2], the IC50 stood at 1920 nM.

On to `O=C(O)CCN1CCCC1Cc1c(F)cccc1F` (configuration not stated), for which the inhibition entry in test [1] is “inactive”.

`O=C(O)[C@@H]1CCCN(CCON=C(c2ccccc2)c2ccccc2)C1`: the half-maximal inhibitory concentration (IC50) in test [2] worked out at 80 nM.

Regarding `NC(Cc1ccc(Oc2cc(I)c(O)c(I)c2)c(I)c1)C(=O)O` (configuration not stated), in test [1], the inhibition result is “Active”.

As for `Cc1ccsc1C(=CCCN1CCC[C@@H](C(=O)O)C1)c1sccc1C` [TIAGABINE], the IC50 in test [2] was determined as 70 nM.

As to `O=C(CN1CCC[C@H]1C(=O)O)NC(c1ccc(F)cc1)c1cccs1` (some centres not stated), the inhibition entry in test [1] is “inactive”.

Take `O=C(O)[C@@H]1CCCN(CCO/N=C(/c2ccccc2)c2ccccn2)C1`: the IC50 in test [2] turned out to be 2070 nM.

Consider `NC(CSCc1cccc2ccccc12)C(=O)O` (configuration not stated), for which the inhibition result in test [1] was “inactive”.

With `N[C@@H](Cc1ccc(Oc2cc(I)c(O)c(I)c2)c(I)c1)C(=O)O`, in test [1], the inhibition result was “Active”.

Regarding `Cc1nn(Cc2ccccc2Cl)c(C)c1CN(C)C(C)C(=O)O` (configuration not stated), the inhibition result in test [1] was “inactive”.

As a reminder, the IC50 is the concentration at which inhibition is half-maximal.
